{"source": "ChEMBL document CHEMBL1142410", "about": "“Stagonolides B-F, nonenolides produced by Stagonospora cirsii, a potential mycoherbicide of Cirsium arvense” (J Nat Prod, 2008)", "format_in_all_cases": "functional", "key": {"[1]": {"tested_on": "Cirsium arvense", "test": "Phytotoxicity against Cirsium arvense at 1 mg/ml by leaf disk puncture assay", "how_it_was_run": "(§1)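 Leaf disks wounded centrally with a needle, kept on moistened filter paper in closed boxes. Compound dissolved in MeOH, diluted with distilled water to 1 mg/mL final (2% v/v MeOH; MeOH-only control); 10 μL drop applied at the wound. Incubated 48 h under cycles of 8 h dark at 20 °C and 16 h light at 24 °C; necrotic area then measured.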"}, "[2]": {"tested_on": "Sonchus arvensis", "test": "Phytotoxicity against Sonchus arvensis at 1 mg/ml by leaf disk puncture assay", "how_it_was_run": "as §1"}, "[3]": {"tested_on": "Colpoda steinii", "test": "Phytotoxicity against Colpoda stenii at 0.05 mg/ml after 3 hrs", "settings": "Colpoda steini, in the assay text read “Zootoxicity” for “Phytotoxicity”", "how_it_was_run": "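Dried Colpoda steinii culture (~5000 cells per mL) revived in Lozina-Lozinskogo medium, 24 h at 25 °C. Compound in 4% EtOH mixed 1:1 v/v with the suspension, 0.05 mg/mL final; 4% EtOH control. Immobile cells (%) counted over 3–180 min. Full immobilisation within 3 min scored as strong toxicity; loss of motility at ≥180 min scored as medium.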"}}, "data": [{"smiles": "C[C@@H]1CC[C@@H](O)/C=C/C=C\\C(=O)O1", "values": [{"measurement": "Activity", "setting": "[1]", "value": "Not toxic"}, {"measurement": "Activity", "setting": "[2]", "value": "Not toxic"}]}, {"smiles": "C[C@@H]1OC(=O)CC[C@H](O)/C=C/[C@@H]2O[C@H]12", "values": [{"measurement": "Activity", "setting": "[1]", "value": "Not toxic"}, {"measurement": "Activity", "setting": "[2]", "value": "Not toxic"}]}, {"smiles": "CCC[C@H]1OC(=O)CCC/C=C/C(=O)[C@@H]1O", "values": [{"measurement": "Activity", "setting": "[1]", "value": "Toxic"}, {"measurement": "Activity", "setting": "[2]", "value": "Toxic"}, {"measurement": "Activity", "setting": "[3]", "value": "Not toxic"}]}, {"smiles": "C[C@@H]1C/C=C/[C@@H](O)CCCC(=O)O1", "values": [{"measurement": "Activity", "setting": "[1]", "value": "Not toxic"}, {"measurement": "Activity", "setting": "[2]", "value": "Not toxic"}]}, {"smiles": "C[C@@H]1C[C@H](O)/C=C/[C@@H](O)CCC(=O)O1", "values": [{"measurement": "Activity", "setting": "[1]", "value": "Not toxic"}, {"measurement": "Activity", "setting": "[2]", "value": "Not toxic"}, {"measurement": "Activity", "setting": "[3]", "value": "Not toxic"}]}, {"smiles": "CCC[C@H]1OC(=O)CC[C@@H](O)/C=C/[C@H](O)[C@@H]1O", "values": [{"measurement": "Activity", "setting": "[1]", "value": "Not toxic"}, {"measurement": "Activity", "setting": "[2]", "value": "Not toxic"}]}]}
